Consider 60 compounds from PubChem BioAssay AID492975 (The Scripps Research Institute Molecular Screening Center, 2010).

SMILES strings stand for the structures. The source made the active and inactive calls.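 Rule for the calls: active = inhibition above 50% of the malaria lysate aminopeptidase activity; inactive = inhibition of 50% or less.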

Sequence of Aspartyl aminopeptidase (Plasmodium falciparum (isolate 3D7)) (Q8I2J3 whole entry, looked up): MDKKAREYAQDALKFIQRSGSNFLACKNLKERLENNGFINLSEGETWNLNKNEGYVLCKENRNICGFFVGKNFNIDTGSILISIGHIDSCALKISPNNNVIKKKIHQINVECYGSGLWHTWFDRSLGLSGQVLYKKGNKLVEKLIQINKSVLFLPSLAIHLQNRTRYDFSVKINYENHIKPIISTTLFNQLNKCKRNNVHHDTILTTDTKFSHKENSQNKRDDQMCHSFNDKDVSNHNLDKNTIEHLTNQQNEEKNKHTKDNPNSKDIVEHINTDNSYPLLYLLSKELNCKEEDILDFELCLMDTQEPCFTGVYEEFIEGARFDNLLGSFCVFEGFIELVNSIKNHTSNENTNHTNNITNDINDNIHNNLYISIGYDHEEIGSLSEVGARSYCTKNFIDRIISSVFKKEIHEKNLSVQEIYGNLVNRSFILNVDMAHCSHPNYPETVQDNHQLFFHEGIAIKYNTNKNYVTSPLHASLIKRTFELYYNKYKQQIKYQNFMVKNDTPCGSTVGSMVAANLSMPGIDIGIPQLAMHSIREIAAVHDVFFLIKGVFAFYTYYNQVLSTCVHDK

This assay addresses Aspartyl aminopeptidase (Plasmodium falciparum (isolate 3D7)) (UniProt Q8I2J3). As to the kind of experiment: inhibitors of M18 aminopeptidase activity, malaria lysate – cell lysate, fluorescence, malaria cell lysate, powder samples, late-stage follow-up (AID 492975). As to conditions: P. falciparum lysate, H-Glu-NHMec fluorogenic substrate; at 5 µM; hits give high values. The gist of the method: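 Test system: P. falciparum malaria cell lysate; Input: malaria cell lysate at 10 µg/mL final; Buffer or medium: 25 mM Tris-HCl buffer, pH 7.5; Also added: fluorogenic substrate H-Glu-NHMec at 50 µM final; Times: 10 min pre-incubation, 30 min reading; Measured by: fluorescence 370/460 nm, 1-min intervals; Control set: no-compound and no-lysate control wells.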
One may read the inhibition as the drop in the measured response relative to a control, in per cent. As for `Oc1ccc(-c2csc(-c3ccccc3)n2)cc1O`, the inhibition is 94%.
Next, `Br/C(C=Nn1cnnc1)=C\c1ccccc1`: 14% (inactive).
Next, `NCCc1ccc(O)c(O)c1`: 70%.
Next, `Oc1cc(O)c2c(c1)O[C@H](c1ccc(O)c(O)c1)[C@H](O)C2`: 89%; `Cc1ccc(NC(=S)Nn2cnnc2)c(C)c1`: 7% (inactive).
In the case of `CC(C)n1c(SCC(=O)Nc2nncs2)nnc1-c1ccco1`, the inhibition is 11% (inactive).
On to `O=C(CSc1ncn[nH]1)Nc1nc(-c2ccccc2)ns1`, for which the inhibition was 12% (inactive).
Next, `O=c1c2c([N+](=O)[O-])cc([N+](=O)[O-])cc2sn1Cc1ccccc1`: 94%; `CCOC(=O)C1=C(CS(=O)(=O)c2ccc(F)cc2)NC(=O)NC1c1ccc(O)c(O)c1` (stereo not given): 90%; `O=C(Nc1cccc(Cl)c1Cl)Nn1cnnc1`: 26% (inactive).
Next, `COC(=O)CN(n1cnnc1)S(=O)(=O)c1ccccc1`: 0% (inactive); `Cc1cccc(NC(=S)Nn2cnnc2)c1C`: 12% (inactive); `Cc1cc(C)cc(C(=O)n2cnnc2N)c1`: 11% (inactive).
As to `O=c1[nH]c(CSc2ncn[nH]2)nc2ccccc12`, the inhibition is 15% (inactive).
In the case of `Oc1ccc(/C=C/c2cc(O)cc(O)c2)cc1`, the inhibition is 66%.
Next, `Oc1ccc(-c2csc(-c3cccnc3)n2)cc1O`: 99%; `O=C(NC(=S)Nn1cnnc1)c1ccccc1Br`: 14% (inactive); `O=C(CSc1nc2ccccc2c(=O)[nH]1)c1ccc(O)c(O)c1`: 79%.
Next, `CN1CCc2cccc3c2[C@@H]1Cc1ccc(O)c(O)c1-3`: 84%; `CC1=NNC(=O)/C1=C\c1cn(-c2ccccc2)nc1-c1ccc(F)cc1`: 68%; `O=C(Nc1ccc(Cl)c(Cl)c1)Nn1cnnc1`: 84%.
Next, `CCC(C)c1ccc(O)c(N)c1` (stereo not given): 95%.
Regarding `COc1cccc2c(SCC(=O)N/N=C/c3ccc(O)c(O)c3)cc(C)nc12`, the inhibition is 80%.
Turning to `COc1ccc(C(=O)n2cnnc2N)cc1`, the inhibition is 12% (inactive).
Next, `O=C(CNC(=O)c1ccccc1)NCCc1ccc(O)c(O)c1`: 94%; `Oc1ccc(-c2cn3ccccc3n2)cc1O`: 94%.
Next, `CC1(C)CC(=O)c2c(oc3cc(O)c(O)cc23)C1`: 85%; `CCc1ccccc1NC(=S)Nn1cnnc1`: 14% (inactive); `CC1(C)CC2(CC(c3ccccc3F)c3ccc(O)c(O)c3O2)NC(=S)N1` (stereo not given): 89%.
With `O=C(CSc1ncn[nH]1)OCN1C(=O)c2ccccc2C1=O`, the inhibition was 49% (inactive).
With `Cc1ccc(Cl)cc1NC(=S)Nn1cnnc1`, the inhibition was 16% (inactive).
Next, `Cc1c(Cl)cccc1NC(=O)Nn1cnnc1`: 10% (inactive); `O=C(Nn1cnnc1)c1csc2ccccc12`: 5% (inactive).
Next, `O=C(O)CSc1ncn[nH]1`: 66%; `O=c1c(O)c(-c2ccc(O)c(O)c2)oc2cc(O)cc(O)c12`: 80%.
For `S=C(Nc1cc(Cl)ccc1Cl)Nn1cnnc1`, the inhibition was 20% (inactive).
Next, `O=C(O)c1ccc(O)c(O)c1`: 94%.
Next, `COC(=O)CN(n1cnnc1)S(=O)(=O)c1ccc(C)cc1`: 6% (inactive).
Next, `Cc1nc(-c2ccc(O)c(O)c2)cs1`: 95%; `O=c1[nH]c(=S)[nH]c(O)c1/C=C1\C=c2ccccc2=N1`: 41% (inactive).
`COc1ccc2nc(C)cc(SCC(=O)N/N=C/c3ccc(O)c(O)c3)c2c1`: the inhibition was 83%.
Next, `COc1cc([N+](=O)[O-])ccc1NC(=O)Nn1cnnc1`: 0% (inactive); `O=S(=O)(Nn1cnnc1)c1ccccc1`: 2% (inactive); `COc1ccc(NC(=O)NNC(=O)CCc2ccc(O)c(O)c2)cc1OC`: 86%.
Turning to `O=C(CSc1nn(-c2ccccc2)c(=S)s1)Nn1cnnc1`, the inhibition is 9% (inactive).
`CCN(CC)S(=O)(=O)c1ccc(C(=O)Nn2cnnc2)cc1`: the inhibition is 31% (inactive).
Next, `Cc1ccc([N+](=O)[O-])cc1-c1[nH]c(-c2ccc(O)c(O)c2)nc1-c1ccccc1`: 92%; `Cc1nc2ccccn2c1C(=O)NNC(=O)Nc1ccccc1`: 53%.
For `Nc1nncn1C(=O)CCCOc1ccc(Cl)cc1Cl`, the inhibition was 3% (inactive).
On to `O=C(O)c1cn[nH]c1-n1cnnn1`, for which the inhibition was 7% (inactive).
Consider `Cc1cc(C)n2c(=S)[nH]nc2n1`, for which the inhibition is 74%.
On to `Cc1ccc(-n2c(O)c(/C=N/n3cnnc3)c3ccccc3c2=O)cc1`, for which the inhibition is 12% (inactive).
Next, `COc1cccc(-c2cc(C(=O)Nn3cnnc3)c3ccccc3n2)c1`: 0% (inactive); `Cc1cc(=O)[nH]c(SCC(=O)c2ccc(O)c(O)c2)n1`: 61%.
Next, `OC(Cn1cnnc1)c1ccccc1` (stereo not given): 12% (inactive); `O=C(Nc1ccc(Br)cc1Cl)Nn1cnnc1`: 28% (inactive); `O=C(Nn1cnnc1)c1ccccc1-c1ccccc1`: 10% (inactive).
Next, `COc1ccc(Cl)cc1NC(=O)Nn1cnnc1`: 21% (inactive); `O=[N+]([O-])c1cc([N+](=O)[O-])c2cccnc2c1Oc1ccccc1O`: 85%; `COc1cc(Br)cc(/C=N/c2ncn[nH]2)c1O`: 0% (inactive).
